ChEMBL document CHEMBL1155661, “Bioactive steroids from the whole herb of Euphorbia chamaesyce” (J Nat Prod, 2000)

What was measured:
Format in all cases: cell-based
Raji [1] = experiment: Inhibition of 12-O-tetradecanoylphorbol-13-acetate induced EBV-early antigen activation in human Raji cells assessed as EA induction at 1000 molar ratio by immunofluorescence assay relative to TPA; parameters: scale not given: the % may be the effect or the level left; details: human gammaherpesvirus 4
Procedure, shortened: (§1)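 Cells at 1 × 10⁶/mL were incubated 48 h at 37 °C with n-butyric acid (4 mM) and TPA (32 pmol, 20 ng/mL) in DMSO, plus compound in DMSO dosed as mol ratio to TPA. EA-positive cells in smears were detected by indirect immunofluorescence with high-titer EBV-EA-positive nasopharyngeal carcinoma patient sera. At least 500 cells were counted, experiments were run twice, and values are expressed relative to TPA alone (100%).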

Raji [2] = experiment: Inhibition of 12-O-tetradecanoylphorbol-13-acetate induced EBV-early antigen activation in human Raji cells assessed as EA induction at 500 molar ratio by immunofluorescence assay relative to TPA; parameters: scale not given: the % may be the effect or the level left; details: human gammaherpesvirus 4; procedure, shortened: as §1
Raji [3] = experiment: Inhibition of 12-O-tetradecanoylphorbol-13-acetate induced EBV-early antigen activation in human Raji cells assessed as EA induction at 10 molar ratio by immunofluorescence assay relative to TPA; parameters: scale not given: the % may be the effect or the level left; details: human gammaherpesvirus 4; procedure, shortened: as §1
[4] = Cytotoxicity against human Raji cells assessed as cell viability at 1000 molar ratio; details: read-out: Activity
Raji [5] = experiment: Inhibition of 12-O-tetradecanoylphorbol-13-acetate induced EBV-early antigen activation in human Raji cells assessed as EA induction at 100 molar ratio by immunofluorescence assay relative to TPA; parameters: scale not given: the % may be the effect or the level left; details: human gammaherpesvirus 4; procedure, shortened: as §1

SMILES | Activity (Raji [1]) | Activity (Raji [2]) | Activity (Raji [3]) | viability at 1000 molar ratio [4] | Activity (Raji [5])
C=C(CC[C@@H](C)[C@H]1CC[C@@]2(C)C3=CC[C@H]4[C@H](C)[C@@H](O)CC[C@]4(C)C3=CC[C@]12C)C(C)C | 0% | 27.3% | 92.4% | 70% | 74.9%
C=C(CC[C@@H](C)[C@H]1CC[C@@]2(C)C3=C(CC[C@]12C)[C@@]1(C)CC[C@H](O)[C@@H](C)[C@@H]1CC3)C(C)C [OBTUSIFOLIOL] | 0% | 30.2% | 95.8% | 70% | 77.4%
C=C(CC[C@@H](C)[C@H]1CC[C@@]2(C)C3=C(C(=O)C[C@]12C)[C@@]1(C)CC[C@H](O)[C@@H](C)[C@@H]1CC3)C(C)C | 0% | 23.6% | 92.8% | 70% | 72.4%
C=C(CC[C@@H](C)[C@H]1CC[C@@]2(C)C3=C(C(=O)C[C@]12C)[C@@]1(C)CC[C@H](O)[C@@H](C)[C@@H]1CC3=O)C(C)C | 0% | 22.5% | 91.9% | 70% | 70.4%
CC1(C)CC[C@]2(C(=O)O)CC[C@]3(C)C(=CC[C@@H]4[C@@]5(C)CC[C@H](O)C(C)(C)[C@@H]5CC[C@]43C)[C@@H]2C1 [OLEANOLIC_ACID] | 12.7% | 22.4% | 93.7% | 70% | 72.5%
